# Screening data: PubChem, Johns Hopkins Ion Channel Center
# TRPC6 inh – mouse TRPC6 channel inhibitors, primary screen, cell-based, HEK293, membrane potential dye. 310,000 tested, 1.1% active. ACh-evoked depolarization; active compounds read low. Short transient receptor potential channel 6 (Mus musculus), Q61143. B-score at 10 µM;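 active means B-score under library mean minus 3 SD, initial fluorescence not abnormally high, positive integrated signal ratio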;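 further: B-score derived from integrated fluorescence ratio over the kinetic read; more negative B-score means stronger inhibition of depolarization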
# TRPC4 agonist – activators of mouse TRPC4 channel, primary screen, Fluo4 calcium, HEK293 TRPC4beta/mu-opioid cells; 310,000 tested, 0.49% active; B-score at 10 µM; Fluo4 calcium fluorescence; active compounds read high; Short transient receptor potential channel 4 (Mus musculus), Q9QUQ5;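 active means B-score above 5 SD of library B-scores, and initial fluorescence ratio not above library mean plus 5 SD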;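 further: positive B-score marks a calcium rise read as TRPC4 activation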
# Target sequence (Q9QUQ5 whole entry, looked up): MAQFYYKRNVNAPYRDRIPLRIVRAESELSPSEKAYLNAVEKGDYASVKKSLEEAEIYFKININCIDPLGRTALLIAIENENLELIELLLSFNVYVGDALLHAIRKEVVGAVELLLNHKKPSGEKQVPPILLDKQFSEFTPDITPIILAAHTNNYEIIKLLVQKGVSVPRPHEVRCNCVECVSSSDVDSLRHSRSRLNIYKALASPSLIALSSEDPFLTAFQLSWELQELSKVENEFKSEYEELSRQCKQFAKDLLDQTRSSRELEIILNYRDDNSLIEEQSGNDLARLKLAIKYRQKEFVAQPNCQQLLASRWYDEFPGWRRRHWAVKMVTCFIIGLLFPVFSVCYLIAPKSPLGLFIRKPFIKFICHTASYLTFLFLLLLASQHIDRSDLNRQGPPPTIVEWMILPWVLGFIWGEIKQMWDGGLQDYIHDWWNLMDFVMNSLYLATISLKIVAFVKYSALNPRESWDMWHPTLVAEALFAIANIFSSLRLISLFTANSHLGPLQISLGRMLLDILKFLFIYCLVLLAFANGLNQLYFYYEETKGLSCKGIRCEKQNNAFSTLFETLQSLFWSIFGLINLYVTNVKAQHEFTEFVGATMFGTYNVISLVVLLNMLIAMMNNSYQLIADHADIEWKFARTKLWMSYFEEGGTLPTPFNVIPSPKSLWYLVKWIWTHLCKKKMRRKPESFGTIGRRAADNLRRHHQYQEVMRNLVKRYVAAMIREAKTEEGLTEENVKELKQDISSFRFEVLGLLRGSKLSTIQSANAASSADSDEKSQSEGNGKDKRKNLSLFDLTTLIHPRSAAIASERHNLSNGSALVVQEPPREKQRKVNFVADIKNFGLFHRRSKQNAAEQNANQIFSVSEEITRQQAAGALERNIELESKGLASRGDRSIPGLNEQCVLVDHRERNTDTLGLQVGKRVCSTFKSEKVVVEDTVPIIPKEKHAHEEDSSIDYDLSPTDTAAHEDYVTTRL
#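 System: HEK293 cells stably co-expressing mouse TRPC4beta and mu-opioid receptor; Schedule: Fluo4 dye loading 45 min at room temperature, 110 s recording; Detection: Fluo4 fluorescence, kinetic; Evaluation: B-scored integrated calcium fluorescence ratio; Controls: buffer (low) and maximal DAMGO (high).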
# TRPC4 PAM – positive allosteric modulators of TRPC4, primary screen, cell-based, mouse TRPC4beta, HEK293 mu-opioid, Fluo-4 calcium | Short transient receptor potential channel 4 (Mus musculus), Q9QUQ5 | DAMGO EC20, Fluo-4 Ca2+ flux; active compounds read high | B-score at 10 µM | 310,000 tested, 0.42% active | AID 2227, 2009;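 active means B-score of calcium response area above 5 SD of library B-scores, with initial fluorescence ratio within 5 SD of library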;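 further: B-score of integrated fluorescence ratio over time as area under calcium response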
# TRPC4 inh – inhibitors of mouse TRPC4 channel, primary screen, Fluo4 calcium, HEK293 TRPC4beta/mu-opioid cells. DAMGO-evoked Fluo4 calcium flux; active compounds read low. B-score at 10 µM. 300,000 tested, 0.39% active. AID 2247, 2010;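 active means B-score over 3 SD under the library average, no early fluorescence shift, positive overall ratio signal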
#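 Material: HEK293 cells with stable TRPC4beta plus mu-opioid receptor expression; probe or stimulus: DAMGO in two steps, submaximal then maximal; technique: Fluo4 calcium fluorescence by kinetic imaging, 5 s 1 Hz baseline; measure: integrated fluorescence ratio relative to baseline, converted to per-well B score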
# TRPC6 activator – mouse TRPC6 channel activators, primary screen, cell-based, HEK293, membrane potential dye. Short transient receptor potential channel 6 (Mus musculus), Q61143. HEK293-TRPC6 membrane potential dye fluorescence; active compounds read high. B-score at 10 µM. 310,000 tested, 0.13% active. AID 2550, 2010;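 active means B-score of the integrated fluorescence ratio above library mean plus 3 SD, and starting fluorescence ratio within library mean plus 5 SD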;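 further: higher score means more depolarization so channel activation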
# Kir21 inh – inhibitors of mouse Kir2.1 inward-rectifier potassium channel; Inward rectifier potassium channel 2 (Mus musculus), P35561; HEK293-Kir2.1, FluxOR thallium flux fluorescence; active compounds read low; B-score at 10 µM; 310,000 tested, 0.85% active;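 active means fluorescence ratio B-score at or below minus 3 SD of library scores, with starting-brightness B-score within 2 SD, cut at about -4.2 in these data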;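 further: channel flux triggered by added potassium and thallium sulfate stimulus; B-score of peak minus minimum fluorescence over baseline after thallium stimulus; more negative B-score means stronger Kir2.1 block with less thallium influx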
# TRPC4 spec 2 – second check of whether TRPC6 inhibitors also affect mouse TRPC4. shares compounds with TRPC6 inh. HEK293 TRPC4/MOR, membrane potential dye fluorescence; channel activated by saturating DAMGO dose. inhibition, % at 10 µM. 920 tested, 42% active;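 active means compounds whose fluorescence signal differed from control wells by over 3 SD, either direction, in both duplicate plates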
# TRPC4 spec – mouse TRPC4 modulation by TRPC6 hits, confirmation, selectivity assay for TRPC6 inhibitor project, cell-based, HEK293 TRPC4/mu-opioid, membrane potential dye | shares compounds with TRPC6 inh | membrane potential fluorescence | activity change, negative = inhibition, % at 10 µM | 920 tested, 61% active | AID 2777, 2010;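 active means rise or fall in signal beyond 3 SD of buffer-only wells in both replicate plates, either sign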;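 further: integrated kinetic ratio of fluorescence range over baseline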
# HEK293 MPD ctr 2-1 – nonspecific membrane potential effects, parental HEK293, confirmation, counter-screen for TRPC6 inhibitor project, cell-based, second counter screen; shares compounds with TRPC6 inh; parental HEK293 membrane potential dye fluorescence; maximal acetylcholine challenge after compound addition; signal change vs control, % at 10 µM; 920 tested, 31% active; AID 2779, 2010;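 active means membrane potential signal moving either way by over 3 SD of the maximum-effect control, in both duplicate plates, meaning non-specific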
# HEK293 MPD ctr-1 – membrane potential modulation in parental HEK293, confirmation, counter-screen for TRPC6 inhibitor project, cell-based | 920 tested, 60% active | membrane potential signal change, % at 10 µM | shares compounds with TRPC6 inh | parental HEK293 membrane potential dye fluorescence;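 active means membrane potential signal shifting up or down by more than 3 SD of buffer-only wells, on both duplicate plates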
# HEK293 MPD ctr-2 – parental HEK293 membrane potential modulation, confirmation, counter-screen for TRPC6 modulator project, cell-based; shares compounds with TRPC6 inh; membrane potential dye fluorescence; membrane potential signal change, % at 10 µM; 2,400 tested, 51% active; AID 488924, 2010;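 active means membrane potential signal moves up or down beyond 5 SD from buffer-only wells, on both duplicate plates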
# HEK293 MPD ctr 2-2 – second check of TRPC6 modulator effects in parental HEK293 cells. membrane potential dye fluorescence; after compound, maximal acetylcholine stimulation. shares compounds with TRPC6 inh. inhibition, % at 10 µM. 2,400 tested, 14% active;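 active means membrane potential signal drops by more than 5 SD from the mean control signal, in both duplicate plates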;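 further: plate controls were acetylcholine ECmax control wells for no effect and buffer only wells for full effect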
# TRPC4/MOR mod – TRPC4 modulation by TRPC6 hit compounds, confirmation, selectivity assay for TRPC6 modulator project, cell-based, HEK293 TRPC4/mu-opioid, membrane potential dye, mouse | percent change from control (negative = decrease, positive = increase), % at 10 µM | shares compounds with TRPC6 inh | membrane potential fluorescence | 2,400 tested, 69% active;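 active means membrane potential signal moved up or down beyond 5 SD of buffer control wells, in both duplicate plates, actives on both sides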;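 further: plate controls were assay buffer wells for no effect and DAMGO maximal-effect wells for full effect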
# TRPC4 ctr inh 2 – second check of whether TRPC6 modulators also affect mouse TRPC4; shares compounds with TRPC6 inh; HEK293 TRPC4/mu-opioid, membrane potential dye fluorescence; stimulated with maximal-effect DAMGO; inhibition, % at 10 µM; 2,400 tested, 55% active;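 active means drop in membrane potential signal beyond 5 SD of the control wells in both duplicate plates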;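 further: TRPC4 counter screen for TRPC6 hits run under conditions tuned for TRPC6 not TRPC4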
# TRPC6 inh conf – mouse TRPC6 channel inhibitors, confirmation, HEK293 cells, membrane potential dye, duplicate; 3,300 tested, 43% active; inhibition, % at 10 µM; shares compounds with TRPC6 inh; AID 488960, 2010; ACh-evoked depolarization;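 active means fluorescence ratio falls more than 5 SD below the full-stimulation control mean, in both duplicate runs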;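 further: integrated fluorescence ratio of peak minus minimum over baseline after agonist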
# TRPC6 act confirm – mouse TRPC6 channel activators, confirmation, HEK293 cells, membrane potential dye, duplicate | 2,800 tested, 11% active | AID 488961, 2010 | shares compounds with TRPC6 inh | HEK293-TRPC6 membrane potential dye fluorescence, FDSS | activation, % at 10 µM;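 active means ratio signal rise beyond 5 SD above unstimulated control wells' mean, seen in both duplicate runs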;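 further: plate controls were buffer EC0 wells for no effect and acetylcholine ECmax response for full effect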
# Starred values were filed as active, the others as inactive; i = inactive; nt = no result shown. Sampled rows, rich in hits. Any-hit rate of the full collection: about 3%.
SMILES,TRPC6 inh,TRPC4 agonist,TRPC4 PAM,TRPC4 inh,TRPC6 activator,Kir21 inh,HEK293 MPD ctr-2,HEK293 MPD ctr 2-2,TRPC4/MOR mod,TRPC4 ctr inh 2,TRPC6 inh conf,TRPC6 act confirm,others
O=C(Nc1cccc(S(=O)(=O)N2CCCCC2)c1)c1c2c(nc3ccccc13)CCN(Cc1ccccc1)C2,-5.3*,i,i,i,i,2,i,i,i,i,i,i,
CC(C)NC(=O)c1sc(=S)n2c1[nH]c(=O)c1ccc(C(=O)NCCc3ccc(Cl)cc3)cc12,i,i,i,i,i,3.7,nt,nt,nt,nt,nt,nt,
O=S(=O)(Cc1ccccc1)N(O)c1ccccc1,i,i,i,i,i,1.4,nt,nt,nt,nt,nt,nt,
CN(C)CCN(C(=O)c1ccc(S(=O)(=O)N2CCCC2)cc1)c1nc2ccc(Br)cc2s1,i,i,i,i,i,0.83,nt,nt,nt,nt,nt,nt,
COc1ccccc1N1CCN(C/C=C/c2ccc(N(C)C)cc2)CC1,-7.5*,i,i,i,i,0.01,nt,nt,nt,nt,i,i,TRPC4 spec 2=68%*;TRPC4 spec=-10%*;HEK293 MPD ctr 2-1=i;HEK293 MPD ctr-1=-247%*
O=C(c1ccco1)N1CCN(c2ccnc3cc(Cl)ccc23)CC1,-5.1*,i,i,i,i,0.99,-160%*,i,-26%*,37%*,i,i,
O=C(Nc1ccccc1)C1CC(=O)N(Cc2ccccc2)C1 (stereo not drawn),i,i,i,i,i,-0.34,nt,nt,nt,nt,nt,nt,
Cc1cccc(-n2cnc(C(=O)NC3CCCCCC3)c2)n1,-6*,i,i,i,i,-0.41,i,i,9.0%*,i,i,i,
CCN(CC)c1nc2ccccc2c(N)c1-c1ccccc1,-6.9*,i,i,-7*,i,-5.1*,nt,nt,nt,nt,i,i,TRPC4 spec 2=42%*;TRPC4 spec=14%*;HEK293 MPD ctr 2-1=i;HEK293 MPD ctr-1=9.3%*
COc1ccc(C(=O)c2c3ccc(C(F)(F)F)cc3[n+]([O-])n2CCCN)cc1,-5.7*,i,i,i,i,-0.19,i,i,-9.5%*,47%*,48%*,i,
CN(C)CCNS(=O)(=O)c1ccc(N2CCc3ccccc32)c([N+](=O)[O-])c1,-7.2*,i,i,i,i,-1,-129%*,i,-28%*,73%*,60%*,i,
CN1CCC23c4ccccc4NC1C21CCN(C)C3Nc2ccccc21,i,i,i,i,i,0.09,nt,nt,nt,nt,nt,nt,
O=C(Nc1ccnn1C1CCN(C2CCOCC2)CC1)c1cccc(F)c1,i,i,i,i,i,-0.55,nt,nt,nt,nt,nt,nt,
CCN1CCCC1CNC(=O)c1ccc(Sc2ccccc2Cl)c([N+](=O)[O-])c1 (stereo not drawn),-7.1*,i,i,i,i,-0.86,i,i,i,44%*,42%*,i,
C=CCNCc1ccc(C(=O)NCCCCCCC)cc1[N+](=O)[O-],-7*,i,i,nt,i,-0.78,nt,nt,nt,nt,i,i,TRPC4 spec 2=75%*;TRPC4 spec=-11%*;HEK293 MPD ctr 2-1=i;HEK293 MPD ctr-1=-160%*
Cc1ccc(NC(=O)CSc2nc3ccccc3c(=O)n2CCCN2CCCCC2)cc1C,-7.9*,i,i,i,i,-1,nt,nt,nt,nt,i,i,TRPC4 spec 2=33%*;TRPC4 spec=5.6%*;HEK293 MPD ctr 2-1=219%*;HEK293 MPD ctr-1=9.0%*
NC(N)=Nc1nc2ccc(Cl)cc2c(=O)[nH]1,i,i,i,i,i,1.3,nt,nt,nt,nt,nt,nt,
CN(C)C=Nc1ncc2c3ccccc3n(CCN(C)C)c2c1C#N,-7*,i,i,i,i,-0.44,nt,nt,nt,nt,i,i,TRPC4 spec 2=54%*;TRPC4 spec=-16%*;HEK293 MPD ctr 2-1=i;HEK293 MPD ctr-1=-232%*
O=C(N/N=C/c1ccccc1)c1ccc(OCc2ccccc2)cc1,i,i,i,i,i,1.4,nt,nt,nt,nt,nt,nt,
CCCC[C@@H]1CNCCN1CCc1cccc(F)c1,i,i,i,i,i,-0.5,nt,nt,nt,nt,nt,nt,
Cn1cnc2cc(NC(=O)c3ccc(Cl)cc3)ccc21,-5.3*,i,i,i,i,1.5,i,i,-11%*,i,i,i,
